How the values were obtained:
[1] = biological target: T1, Phenylethanolamine N-methyltransferase (Homo sapiens, UniProt P11086); assay: Binding affinity to human PNMT
T1 sequence (P11086 whole entry): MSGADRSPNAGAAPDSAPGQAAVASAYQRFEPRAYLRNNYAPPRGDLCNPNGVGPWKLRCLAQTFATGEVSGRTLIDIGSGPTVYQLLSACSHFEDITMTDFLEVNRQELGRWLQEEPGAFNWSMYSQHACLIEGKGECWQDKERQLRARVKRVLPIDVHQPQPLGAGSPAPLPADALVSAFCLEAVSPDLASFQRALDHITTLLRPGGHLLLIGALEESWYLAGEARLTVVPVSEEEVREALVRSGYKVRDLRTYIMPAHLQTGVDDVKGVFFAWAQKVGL

[2] = biological target: T2, Adrenergic receptor alpha-2 (Rattus norvegicus, UniProt P22086+P19328+P22909); assay: Displacement of [3H]clonidine from alpha-2 adrenergic receptor in Sprague-Dawley rat cortex
T2 sequence (P22086 whole entry): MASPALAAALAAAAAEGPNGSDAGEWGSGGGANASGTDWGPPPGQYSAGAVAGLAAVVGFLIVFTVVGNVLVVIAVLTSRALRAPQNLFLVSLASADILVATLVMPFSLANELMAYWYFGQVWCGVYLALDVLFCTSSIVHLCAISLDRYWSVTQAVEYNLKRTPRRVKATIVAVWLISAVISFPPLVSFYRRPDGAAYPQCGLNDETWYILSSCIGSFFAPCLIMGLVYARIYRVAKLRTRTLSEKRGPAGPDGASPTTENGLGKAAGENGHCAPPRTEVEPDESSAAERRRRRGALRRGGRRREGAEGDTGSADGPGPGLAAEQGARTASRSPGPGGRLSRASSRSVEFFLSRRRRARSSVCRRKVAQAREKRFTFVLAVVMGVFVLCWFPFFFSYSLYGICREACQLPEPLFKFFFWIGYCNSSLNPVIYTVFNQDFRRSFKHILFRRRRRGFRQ
T2 sequence (P19328 whole entry): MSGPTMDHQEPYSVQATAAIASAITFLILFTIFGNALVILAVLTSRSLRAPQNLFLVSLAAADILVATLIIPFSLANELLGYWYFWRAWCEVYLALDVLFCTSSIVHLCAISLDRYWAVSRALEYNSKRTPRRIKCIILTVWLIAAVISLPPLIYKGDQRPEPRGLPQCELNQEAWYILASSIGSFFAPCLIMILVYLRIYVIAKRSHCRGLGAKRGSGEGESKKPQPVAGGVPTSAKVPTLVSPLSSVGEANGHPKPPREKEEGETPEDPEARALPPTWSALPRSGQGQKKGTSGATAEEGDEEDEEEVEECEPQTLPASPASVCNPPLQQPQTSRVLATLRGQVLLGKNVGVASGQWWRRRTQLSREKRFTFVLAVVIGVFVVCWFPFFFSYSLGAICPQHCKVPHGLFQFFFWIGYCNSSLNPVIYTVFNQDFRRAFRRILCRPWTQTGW
T2 sequence (P22909 whole entry): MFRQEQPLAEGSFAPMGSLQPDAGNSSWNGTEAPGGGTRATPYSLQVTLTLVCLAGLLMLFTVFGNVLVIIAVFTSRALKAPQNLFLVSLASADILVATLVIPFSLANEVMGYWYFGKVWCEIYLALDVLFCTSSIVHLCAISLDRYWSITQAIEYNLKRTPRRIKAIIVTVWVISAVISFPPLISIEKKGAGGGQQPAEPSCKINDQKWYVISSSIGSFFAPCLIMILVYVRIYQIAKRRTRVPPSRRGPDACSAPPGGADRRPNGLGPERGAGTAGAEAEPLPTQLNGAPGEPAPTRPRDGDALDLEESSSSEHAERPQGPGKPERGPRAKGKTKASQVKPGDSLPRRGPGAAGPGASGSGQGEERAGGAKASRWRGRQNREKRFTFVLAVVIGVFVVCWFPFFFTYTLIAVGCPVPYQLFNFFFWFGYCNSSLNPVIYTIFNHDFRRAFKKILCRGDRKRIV
Summary of the method: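 Male rat cortex homogenised in ice-cold 50 mM Tris/HCl (pH 7.7 at 25 °C), washed by three 50,000 × g spins. Membranes incubated with [3H]clonidine (final 2.0 nM) and 5 test concentrations over a 16-fold range, 25 °C for 30 min. Bound ligand collected by vacuum filtration onto GF/B filters and counted by scintillation. Nonspecific binding defined with 2 μM phentolamine. Run in quadruplicate; IC50 by log-probit, Ki by Cheng-Prusoff.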

[3] = Dissociation constant, pKa of the compound; type: physicochemical

| SMILES | Ki [1] | Ki [2] | pKa [3] |
| --- | --- | --- | --- |
| O=S(=O)(NCC(F)(F)F)c1ccc2c(c1)CNC(C(F)(F)F)C2 (racemic) |  | > 1000 µM |  |
| O=S(=O)(Nc1ccc(Cl)cc1)c1ccc2c(c1)CNC(C(F)F)C2 (racemic) |  | > 1000 µM |  |
| NS(=O)(=O)c1ccc2c(c1)CNC(C(F)F)C2 (stereo not drawn) |  | > 1000 µM |  |
| CCNS(=O)(=O)c1ccc2c(c1)CNC(C(F)F)C2 (racemic) |  | > 1000 µM |  |
| FC(F)C1Cc2ccc(Br)cc2CN1 (racemic) |  | 230 µM | 6.12 |
| FC(F)C1Cc2ccc(I)cc2CN1 (racemic) |  | > 1000 µM |  |
| O=[N+]([O-])c1ccc2c(c1)CNC(C(F)F)C2 (racemic) |  | > 1000 µM | 5.83 |
| CS(=O)(=O)c1ccc2c(c1)CNC(C(F)F)C2 (racemic) |  | 2500 µM |  |
| COCCCNS(=O)(=O)c1ccc2c(c1)CNC(C(F)(F)F)C2 (racemic) |  | > 1000 µM |  |

Second part, the compound after the results:

| Ki [1] | Ki [2] | pKa [3] | SMILES |
| --- | --- | --- | --- |
| 110 µM | > 1000 µM |  | O=[N+]([O-])c1ccc(NS(=O)(=O)c2ccc3c(c2)CNC(C(F)(F)F)C3)cc1 (racemic) |
|  | 150 µM | 6.42 | FC(F)C1Cc2ccccc2CN1 (racemic) |
|  | > 1000 µM |  | O=S(=O)(NCC(F)(F)F)c1ccc2c(c1)CNC(C(F)F)C2 (racemic) |
|  | > 1000 µM |  | O=[N+]([O-])c1ccc(NS(=O)(=O)c2ccc3c(c2)CNC(C(F)F)C3)cc1 (racemic) |
|  | > 1000 µM |  | CCCCNS(=O)(=O)c1ccc2c(c1)CNC(C(F)F)C2 (racemic) |
|  | > 1000 µM |  | O=S(=O)(Nc1ccc(Cl)cc1)c1ccc2c(c1)CNC(C(F)(F)F)C2 (racemic) |
|  | > 1000 µM |  | COCCCNS(=O)(=O)c1ccc2c(c1)CNC(C(F)F)C2 (racemic) |
|  | > 1000 µM |  | CCCNS(=O)(=O)c1ccc2c(c1)CNC(C(F)F)C2 (racemic) |
|  | > 1000 µM |  | N#Cc1ccc2c(c1)CNC(C(F)F)C2 (racemic) |
|  | 190 µM |  | FC(F)C1Cc2ccc(C(F)(F)F)cc2CN1 (racemic) |
